Results taken from ChEMBL document CHEMBL5058577, “EUbOPEN Chemogenomics Library 2 (Multiplex)” (2022).

Test system: HEK-293T
Assay: Multiplex assay against HEK293T
Format: toxicity, cell-based
Conditions: human
Outline: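 Live cells were stained at seeding with Hoechst33342, BioTracker Green Microtubule Cytoskeleton Dye, MitoTracker Red and Annexin V Alexa Fluor 680. Following compound addition, they were imaged on a CQ1 microscope at 37°C and 5% CO2 and gated by CellPathfinder machine learning into Hoechst high-intensity objects or normal cells, with normal cells split into healthy, pyknosed or fragmented nuclei and pyknosed cells into mitotic or apoptotic. Tubulin, mitochondrial-mass and membrane-permeability phenotypes are per cents of healthy-nucleus cells.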

[1] = 12 h, 1 µM, compound concentration 1 uM, replicate 1
[2] = 12 h, 1 µM, compound concentration 1 uM, replicate 2
[3] = 12 h, 10 µM, compound concentration 10 uM, replicate 1
[4] = 12 h, 10 µM, compound concentration 10 uM, replicate 2
[5] = 24 h, 1 µM, compound concentration 1 uM, replicate 1
[6] = 24 h, 1 µM, compound concentration 1 uM, replicate 2
[7] = 24 h, 10 µM, compound concentration 10 uM, replicate 1
[8] = 24 h, 10 µM, compound concentration 10 uM, replicate 2
[9] = 48 h, 1 µM, compound concentration 1 uM, replicate 1
[10] = 48 h, 1 µM, compound concentration 1 uM, replicate 2
[11] = 48 h, 10 µM, compound concentration 10 uM, replicate 1
[12] = 48 h, 10 µM, compound concentration 10 uM, replicate 2

Structure (SMILES): O=C(O)c1cc2ccccc2c(Cc2c(O)c(C(=O)O)cc3ccccc23)c1O [PAMOIC ACID]
- Population Apoptotic (%) [1]: 30%
- Population Fragmented Nuclei (%) [1]: 9%
- Population Healthy Nuclei (%) [1]: 77%
- Population Hoechst High Intensity Objects (%) [1]: 7%
- Population Membrane Permeable-Phenotype (%) [1]: 0%
- Population Mitochondria Different-Phenotype (%) [1]: 38%
- Population Mitotic Cells (%) [1]: 69%
- Population Normal (%) [1]: 92%
- Population Pyknosed Nuclei (%) [1]: 12%
- Population Tubulin-Different-Phenotype (%) [1]: 23%
- Total Cell Count [1]: 432
- Population Apoptotic (%) [2]: 58%
- Population Fragmented Nuclei (%) [2]: 7%
- Population Hoechst High Intensity Objects (%) [2]: 6%
- Population Mitochondria Different-Phenotype (%) [2]: 60%
- Population Mitotic Cells (%) [2]: 41%
- Population Normal (%) [2]: 93%
- Population Pyknosed Nuclei (%) [2]: 15%
- Population Tubulin-Different-Phenotype (%) [2]: 21%
- Total Cell Count [2]: 303
- Population Apoptotic (%) [3]: 34%
- Population Fragmented Nuclei (%) [3]: 8%
- Population Healthy Nuclei (%) [3]: 79%
- Population Hoechst High Intensity Objects (%) [3]: 8%
- Population Membrane Permeable-Phenotype (%) [3]: 0%
- Population Mitochondria Different-Phenotype (%) [3]: 44%
- Population Mitotic Cells (%) [3]: 65%
- Population Normal (%) [3]: 91%
- Population Pyknosed Nuclei (%) [3]: 12%
- Population Tubulin-Different-Phenotype (%) [3]: 34%
- Total Cell Count [3]: 446
- Population Apoptotic (%) [4]: 52%
- Population Fragmented Nuclei (%) [4]: 4%
- Population Healthy Nuclei (%) [4]: 81%
- Population Mitochondria Different-Phenotype (%) [4]: 55%
- Population Mitotic Cells (%) [4]: 47%
- Population Pyknosed Nuclei (%) [4]: 13%
- Population Tubulin-Different-Phenotype (%) [4]: 26%
- Total Cell Count [4]: 275
- Population Apoptotic (%) [5]: 29%
- Population Fragmented Nuclei (%) [5]: 8%
- Population Healthy Nuclei (%) [5]: 78%
- Population Hoechst High Intensity Objects (%) [5]: 6%
- Population Membrane Permeable-Phenotype (%) [5]: 1%
- Population Mitochondria Different-Phenotype (%) [5]: 22%
- Population Mitotic Cells (%) [5]: 70%
- Population Normal (%) [5]: 93%
- Population Pyknosed Nuclei (%) [5]: 12%
- Population Tubulin-Different-Phenotype (%) [5]: 16%
- Total Cell Count [5]: 559
- Population Apoptotic (%) [6]: 40%
- Population Fragmented Nuclei (%) [6]: 5%
- Population Healthy Nuclei (%) [6]: 86%
- Population Membrane Permeable-Phenotype (%) [6]: 0%
- Population Mitochondria Different-Phenotype (%) [6]: 39%
- Population Mitotic Cells (%) [6]: 59%
- Population Pyknosed Nuclei (%) [6]: 7%
- Total Cell Count [6]: 378
- Population Apoptotic (%) [7]: 29%
- Population Fragmented Nuclei (%) [7]: 9%
- Population Healthy Nuclei (%) [7]: 75%
- Population Hoechst High Intensity Objects (%) [7]: 5%
- Population Membrane Permeable-Phenotype (%) [7]: 0%
- Population Mitochondria Different-Phenotype (%) [7]: 27%
- Population Mitotic Cells (%) [7]: 70%
- Population Normal (%) [7]: 94%
- Population Pyknosed Nuclei (%) [7]: 14%
- Population Tubulin-Different-Phenotype (%) [7]: 22%
- Total Cell Count [7]: 592
- Population Apoptotic (%) [8]: 41%
- Population Fragmented Nuclei (%) [8]: 5%
- Population Healthy Nuclei (%) [8]: 79%
- Population Hoechst High Intensity Objects (%) [8]: 7%
- Population Mitochondria Different-Phenotype (%) [8]: 43%
- Population Mitotic Cells (%) [8]: 58%
- Population Normal (%) [8]: 92%
- Population Pyknosed Nuclei (%) [8]: 15%
- Population Tubulin-Different-Phenotype (%) [8]: 18%
- Total Cell Count [8]: 365
- Population Apoptotic (%) [9]: 18%
- Population Fragmented Nuclei (%) [9]: 11%
- Population Healthy Nuclei (%) [9]: 81%
- Population Hoechst High Intensity Objects (%) [9]: 2%
- Population Membrane Permeable-Phenotype (%) [9]: 1%
- Population Mitochondria Different-Phenotype (%) [9]: 13%
- Population Mitotic Cells (%) [9]: 81%
- Population Normal (%) [9]: 97%
- Population Pyknosed Nuclei (%) [9]: 7%
- Population Tubulin-Different-Phenotype (%) [9]: 10%
- Total Cell Count [9]: 998
- Population Apoptotic (%) [10]: 48%
- Population Fragmented Nuclei (%) [10]: 8%
- Population Healthy Nuclei (%) [10]: 84%
- Population Hoechst High Intensity Objects (%) [10]: 7%
- Population Membrane Permeable-Phenotype (%) [10]: 0%
- Population Mitochondria Different-Phenotype (%) [10]: 27%
- Population Mitotic Cells (%) [10]: 51%
- Population Normal (%) [10]: 92%
- Population Pyknosed Nuclei (%) [10]: 6%
- Population Tubulin-Different-Phenotype (%) [10]: 11%
- Total Cell Count [10]: 494
- Population Apoptotic (%) [11]: 24%
- Population Fragmented Nuclei (%) [11]: 13%
- Population Healthy Nuclei (%) [11]: 79%
- Population Hoechst High Intensity Objects (%) [11]: 3%
- Population Membrane Permeable-Phenotype (%) [11]: 0%
- Population Mitochondria Different-Phenotype (%) [11]: 18%
- Population Mitotic Cells (%) [11]: 75%
- Population Normal (%) [11]: 96%
- Population Pyknosed Nuclei (%) [11]: 7%
- Population Tubulin-Different-Phenotype (%) [11]: 10%
- Total Cell Count [11]: 879
- Population Apoptotic (%) [12]: 36%
- Population Fragmented Nuclei (%) [12]: 11%
- Population Healthy Nuclei (%) [12]: 82%
- Population Hoechst High Intensity Objects (%) [12]: 7%
- Population Mitochondria Different-Phenotype (%) [12]: 27%
- Population Mitotic Cells (%) [12]: 64%
- Population Normal (%) [12]: 92%
- Population Pyknosed Nuclei (%) [12]: 5%
- Population Tubulin-Different-Phenotype (%) [12]: 12%
- Total Cell Count [12]: 517

Structure (SMILES): O=C(NCC(=O)N1CC[C@H](N[C@H]2CC[C@@](O)(c3ccc(-c4ncccn4)cn3)CC2)C1)c1cccc(C(F)(F)F)c1 [PF-4136309]
- Population Apoptotic (%) [1]: 44%
- Population Fragmented Nuclei (%) [1]: 6%
- Population Healthy Nuclei (%) [1]: 80%
- Population Hoechst High Intensity Objects (%) [1]: 4%
- Population Membrane Permeable-Phenotype (%) [1]: 0%
- Population Mitochondria Different-Phenotype (%) [1]: 41%
- Population Mitotic Cells (%) [1]: 56%
- Population Normal (%) [1]: 95%
- Population Pyknosed Nuclei (%) [1]: 13%
- Population Tubulin-Different-Phenotype (%) [1]: 32%
- Total Cell Count [1]: 393
- Population Apoptotic (%) [2]: 34%
- Population Fragmented Nuclei (%) [2]: 5%
- Population Hoechst High Intensity Objects (%) [2]: 6%
- Population Mitochondria Different-Phenotype (%) [2]: 56%
- Population Mitotic Cells (%) [2]: 66%
- Population Normal (%) [2]: 93%
- Population Tubulin-Different-Phenotype (%) [2]: 15%
- Total Cell Count [2]: 389
- Population Apoptotic (%) [3]: 39%
- Population Fragmented Nuclei (%) [3]: 7%
- Population Healthy Nuclei (%) [3]: 76%
- Population Hoechst High Intensity Objects (%) [3]: 7%
- Population Membrane Permeable-Phenotype (%) [3]: 0%
- Population Mitochondria Different-Phenotype (%) [3]: 53%
- Population Mitotic Cells (%) [3]: 60%
- Population Normal (%) [3]: 92%
- Population Pyknosed Nuclei (%) [3]: 15%
- Population Tubulin-Different-Phenotype (%) [3]: 55%
- Total Cell Count [3]: 358
- Population Apoptotic (%) [4]: 48%
- Population Fragmented Nuclei (%) [4]: 3%
- Population Healthy Nuclei (%) [4]: 81%
- Population Hoechst High Intensity Objects (%) [4]: 6%
- Population Mitochondria Different-Phenotype (%) [4]: 75%
- Population Mitotic Cells (%) [4]: 51%
- Population Normal (%) [4]: 93%
- Population Pyknosed Nuclei (%) [4]: 14%
- Population Tubulin-Different-Phenotype (%) [4]: 45%
- Total Cell Count [4]: 295
- Population Apoptotic (%) [5]: 25%
- Population Fragmented Nuclei (%) [5]: 10%
- Population Healthy Nuclei (%) [5]: 80%
- Population Hoechst High Intensity Objects (%) [5]: 2%
- Population Membrane Permeable-Phenotype (%) [5]: 0%
- Population Mitochondria Different-Phenotype (%) [5]: 26%
- Population Mitotic Cells (%) [5]: 74%
- Population Normal (%) [5]: 97%
- Population Pyknosed Nuclei (%) [5]: 9%
- Population Tubulin-Different-Phenotype (%) [5]: 15%
- Total Cell Count [5]: 561
- Population Apoptotic (%) [6]: 39%
- Population Fragmented Nuclei (%) [6]: 8%
- Population Hoechst High Intensity Objects (%) [6]: 5%
- Population Mitochondria Different-Phenotype (%) [6]: 31%
- Population Mitotic Cells (%) [6]: 60%
- Population Normal (%) [6]: 94%
- Population Pyknosed Nuclei (%) [6]: 11%
- Population Tubulin-Different-Phenotype (%) [6]: 13%
- Total Cell Count [6]: 485
- Population Apoptotic (%) [7]: 35%
- Population Fragmented Nuclei (%) [7]: 10%
- Population Healthy Nuclei (%) [7]: 73%
- Population Hoechst High Intensity Objects (%) [7]: 7%
- Population Membrane Permeable-Phenotype (%) [7]: 1%
- Population Mitochondria Different-Phenotype (%) [7]: 39%
- Population Mitotic Cells (%) [7]: 64%
- Population Normal (%) [7]: 92%
- Population Pyknosed Nuclei (%) [7]: 16%
- Population Tubulin-Different-Phenotype (%) [7]: 36%
- Total Cell Count [7]: 450
- Population Apoptotic (%) [8]: 57%
- Population Fragmented Nuclei (%) [8]: 8%
- Population Healthy Nuclei (%) [8]: 80%
- Population Hoechst High Intensity Objects (%) [8]: 5%
- Population Membrane Permeable-Phenotype (%) [8]: 0%
- Population Mitochondria Different-Phenotype (%) [8]: 54%
- Population Mitotic Cells (%) [8]: 42%
- Population Normal (%) [8]: 94%
- Population Pyknosed Nuclei (%) [8]: 11%
- Population Tubulin-Different-Phenotype (%) [8]: 27%
- Total Cell Count [8]: 384
- Population Apoptotic (%) [9]: 18%
- Population Fragmented Nuclei (%) [9]: 16%
- Population Healthy Nuclei (%) [9]: 78%
- Population Hoechst High Intensity Objects (%) [9]: 0%
- Population Membrane Permeable-Phenotype (%) [9]: 1%
- Population Mitochondria Different-Phenotype (%) [9]: 14%
- Population Mitotic Cells (%) [9]: 81%
- Population Normal (%) [9]: 99%
- Population Pyknosed Nuclei (%) [9]: 4%
- Population Tubulin-Different-Phenotype (%) [9]: 9%
- Total Cell Count [9]: 1007
- Population Apoptotic (%) [10]: 27%
- Population Healthy Nuclei (%) [10]: 77%
- Population Hoechst High Intensity Objects (%) [10]: 2%
- Population Membrane Permeable-Phenotype (%) [10]: 0%
- Population Mitochondria Different-Phenotype (%) [10]: 16%
- Population Mitotic Cells (%) [10]: 72%
- Population Normal (%) [10]: 97%
- Population Pyknosed Nuclei (%) [10]: 5%
- Population Tubulin-Different-Phenotype (%) [10]: 11%
- Total Cell Count [10]: 907
- Population Apoptotic (%) [11]: 31%
- Population Fragmented Nuclei (%) [11]: 13%
- Population Healthy Nuclei (%) [11]: 75%
- Population Hoechst High Intensity Objects (%) [11]: 5%
- Population Membrane Permeable-Phenotype (%) [11]: 0%
- Population Mitochondria Different-Phenotype (%) [11]: 34%
- Population Mitotic Cells (%) [11]: 68%
- Population Normal (%) [11]: 94%
- Population Pyknosed Nuclei (%) [11]: 11%
- Population Tubulin-Different-Phenotype (%) [11]: 23%
- Total Cell Count [11]: 636
- Population Apoptotic (%) [12]: 43%
- Population Fragmented Nuclei (%) [12]: 11%
- Population Healthy Nuclei (%) [12]: 79%
- Population Hoechst High Intensity Objects (%) [12]: 4%
- Population Mitochondria Different-Phenotype (%) [12]: 46%
- Population Mitotic Cells (%) [12]: 56%
- Population Normal (%) [12]: 95%
- Population Pyknosed Nuclei (%) [12]: 8%
- Population Tubulin-Different-Phenotype (%) [12]: 30%
- Total Cell Count [12]: 468
